Rows were chosen to be rich in hits. Some 2.3% of all compounds tested hit in one or more screens of this group.
UCH37 inh – blocks the human deubiquitinase UCH37; purified proteasome/UCH37, Ub-AMC cleavage fluorescence; inhibition, % (test concentration not listed); AID 588478; Q9Y5K5; 330,000 compounds, 0.33% hits;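 active = mean inhibition over replicate wells above about 20%, limit read from the data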;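 also: 0% = compound-free wells with enzyme and 100% = wells lacking proteasome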
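Signal – fluorescence, ex 355 nm, em 460 nm · System – Proteasome-bound UCH37 · Input – 0.15 nM proteasome as dispensed · Timing – 30 min preincubation with enzyme, 25 min cleavage at room temperature · Read-out basis – percent inhibition of cleavage signal versus uninhibited and no-proteasome wells · Medium – Tris-HCl pH 7.4 with ATP-MgCl2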
PP5 inh – blocks human protein phosphatase 5 activity. inhibition, % at 6.7 µM. 320,000 compounds, 0.18% hits. purified PP5c, OMFP substrate fluorescence. AID 1987. P53041;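 active = inhibition above the campaign's mean inhibition across all tested compounds plus 3 SD, cut at about 9.5% in these data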;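 also: 0% = DMSO only and 100% = 100 µM cantharidin control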
PP1 counter – blocks human PP1-alpha phosphatase, a PP5 counter-screen; P62136; purified PP1alpha, OMFP fluorescence; inhibition, % at 6.7 µM; 320,000 compounds, 0.9% hits; AID 2235;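 active = inhibition above the mean inhibition of all tested compounds plus 3 SD, computed separately for each screening campaign, cut at about 15% in these data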
Fh CTSL1 inh – blocks F. hepatica cathepsin L1 in PFM18AAP counter-screen; recombinant F. hepatica cathepsin L1, Z-Leu-Arg-MCA fluorescence; inhibition, % at 5.96 µM; 300,000 compounds, 0.49% hits;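 active = inhibition above the mean of all tested compounds plus 3 SD, set per screening campaign, cut at about 17% in these data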;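 also: 0% = plate median of test compound wells and 100% = 1 µM Z-Phe-Ala-diazomethylketone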
PREPL inh – inhibits the human prolyl oligopeptidase-like enzyme. 320,000 compounds, 0.68% hits. recombinant PREPL, fluorescence polarization activity-based probe. AID 2751. inhibition, % at 5.96 µM; in the data active = inhibition above about 43%;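 also: 0% = enzyme with DMSO and 100% = wells lacking enzyme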
Target sequence (Q4J6C6 whole entry, looked up): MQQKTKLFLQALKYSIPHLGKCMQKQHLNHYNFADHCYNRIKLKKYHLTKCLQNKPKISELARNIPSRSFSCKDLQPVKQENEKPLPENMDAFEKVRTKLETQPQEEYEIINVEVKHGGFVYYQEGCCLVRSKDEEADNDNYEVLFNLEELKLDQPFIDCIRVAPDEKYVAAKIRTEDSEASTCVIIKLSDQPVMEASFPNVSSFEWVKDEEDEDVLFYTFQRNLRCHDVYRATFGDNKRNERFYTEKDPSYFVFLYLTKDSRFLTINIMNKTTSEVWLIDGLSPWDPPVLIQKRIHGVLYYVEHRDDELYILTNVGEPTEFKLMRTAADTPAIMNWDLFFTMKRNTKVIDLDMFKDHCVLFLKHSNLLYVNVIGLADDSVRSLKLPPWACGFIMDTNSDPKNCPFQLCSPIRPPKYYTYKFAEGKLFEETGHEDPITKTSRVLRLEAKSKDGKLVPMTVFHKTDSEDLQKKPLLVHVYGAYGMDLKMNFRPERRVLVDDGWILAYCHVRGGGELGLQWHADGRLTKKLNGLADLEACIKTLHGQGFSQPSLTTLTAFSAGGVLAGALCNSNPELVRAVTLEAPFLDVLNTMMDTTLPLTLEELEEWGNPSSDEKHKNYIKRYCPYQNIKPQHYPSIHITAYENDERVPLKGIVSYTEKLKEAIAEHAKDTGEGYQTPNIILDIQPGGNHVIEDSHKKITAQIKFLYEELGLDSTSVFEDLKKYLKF
UBC13 polyUb – inhibitors of human UBC13 polyubiquitin chain formation; AID 485273; P61088; 330,000 compounds, 0.47% hits; inhibition, % at 20 µM; TR-FRET; in the data active = inhibition above about 45%, passing the limit was not always enough
PP1 inh confirm – confirmation of human PP1 phosphatase inhibitors | shares compounds with PP1 counter | purified PP1alpha, OMFP substrate fluorescence | inhibition, % at 6.7 µM | 1,900 compounds, 52% hits | AID 2358;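 active = mean PP1 inhibition above a set limit taken from the earlier primary screen, cut at about 15% in these data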
PP5 counter – PP5 phosphatase inhibition, counter-screen for PP1 inhibitors; 1,900 compounds, 4% hits; purified PP5c, OMFP fluorescence; shares compounds with PP1 counter; inhibition, % at 6.7 µM;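 active = mean PP5 inhibition over triplicate wells above about 9.5% taken from the earlier PP1 screen, limit read from the data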
Starred values were filed as active, the others as inactive; i = inactive; / = no result given.

SMILES	UCH37 inh	PP5 inh	PP1 counter	Fh CTSL1 inh	PREPL inh	UBC13 polyUb	PP1 inh confirm	PP5 counter
CC(C)c1c(C(=O)NN=Cc2ccoc2)nnn1-c1nonc1N	3.4	/	/	/	/	/	/	/
Cc1ccc(S(=O)(=O)CCC(=O)OCC(=O)c2ccc(F)cc2)cc1	-1.8	0.3	31.4*	-43.5	-2.3	-12.3	0.7	-0.5
COc1ccc(OC)c(C=NNC(=O)CC2C(=O)NN=C2C)c1 (stereo not given)	-478.0	/	/	/	/	/	/	/
COc1cc(-c2nc3ccccn3c2N=Cc2cccc(F)c2)ccc1O	-42.0	/	/	/	/	/	/	/
COc1ccc(NC(=O)c2cc(S(=O)(=O)N3CCCCC3)c[nH]2)c(OC)c1	9.4	1.3	-1.6	2.1	1.3	-1.1	/	/
COc1ccc(S(=O)(=O)N2CCCC2CNC(=O)C(=O)NCc2ccccc2)cc1 (stereo not given)	2.2	-0.9	32.8*	-0.6	-3.6	0.5	-4.7	-5.0
Cc1ccc(S(=O)(=O)N2[C@@H](c3cccc(Cl)c3)C(C(=O)O)=CC[C@H]2c2ccc(Cl)cc2)cc1	2.2	1.8	18.7*	4.4	8.6	-22.6	10.1	1.8
O=C(NCCCCc1ccccc1)C12CN(Cc3ccccc3)CC1C(c1cccc([N+](=O)[O-])c1)=NO2 (stereo not given)	4.9	2.0	23.8*	4.2	22.3	2.3	6.8	0.2
Cc1cc(N2C(=O)C(O)=C(C(=O)c3ccc(C)o3)C2c2cccc(Oc3ccccc3)c2)no1 (stereo not given)	/	3.9	29.2*	0.1	3.5	-15.8	28.6*	-0.5
COc1cccc2c1OC(=NO)C(C(=O)Nc1cccc(C)c1C)C2 (stereo not given)	6.3	/	/	/	/	/	/	/
COc1cc2nc(=S)n3[nH]c(CCn4c(C)nc5ccccc54)nc3c2cc1OC	7.6	-0.1	-1.2	4.3	15.0	26.3	/	/
NC(=O)c1ccc(NC(=O)COC(=O)/C=C/c2cn(-c3ccccc3)nc2-c2cccnc2)cc1	-103.6	2.4	23.4*	-11.2	-11.9	7.4	19.0*	-1.3
COc1cc(NC(=O)c2cc(S(=O)(=O)N3CCCCC3)c[nH]2)cc(OC)c1	-0.8	-1.9	17.6*	-1.6	-1.6	-16.4	12.2	-3.8
c1ccc2sc(N3CCCCC3)nc2c1	0.3	/	/	/	/	/	/	/
O=C(CSc1nc2c(sc3ccccc32)c(=O)n1CCCN1CCCC1)NCC1CCCO1 (stereo not given)	2.3	0.8	-0.3	-2.7	27.3	-19.5	/	/
C#CCOCCOCCOCCNc1nc(N2CCN(C(=O)[C@H](CCC(=O)O)n3cc(C(N)Cc4ccc(O)cc4)nn3)CC2)nc(N2CCN(C(=O)[C@H](CCC(=O)O)n3cc(C(N)CC(C)C)nn3)CC2)n1 (stereo not given in full)	2.9	3.6	6.4	-0.2	5.3	-21.5	/	/
CCOc1cccc(/C=C/c2ccc3cccc(O)c3n2)c1OC	/	1.8	21.4*	-1.2	7.6	-30.3	15.4*	-1.9
CCOC(=O)c1sc(N2C(=O)C(O)=C(C(=O)c3ccco3)C2c2ccco2)nc1C (stereo not given)	3.7	-0.8	18.2*	-0.7	2.4	/	13.2	-0.9
CCCCC(=O)NC(c1ccc(C(C)C)cc1)c1ccc2cccnc2c1O (stereo not given)	1.2	-2.2	22.9*	3.5	3.0	-24.1	20.9*	-6.8
COC/C=C/C1=CC2=CC(=O)C(C)(OC(=O)c3cnc4ccccc4n3)C(=O)C2=CN1Cc1ccccc1 (stereo not given)	4.3	2.8	23.4*	-1.3	-1.8	-76.4	4.9	14.6*
COc1cc(C2C(C(=O)c3ccco3)=C(O)C(=O)N2c2cc(C)on2)cc(Br)c1O (stereo not given)	11.5	0.2	-0.9	-1.6	-4.6	2.3	/	/
C#CCOCCOCCOCCNc1nc(N2CCN(C(=O)CCCCCCCCCCNC(=O)[C@@H](CCSC)n3cc(CCO)nn3)CC2)nc(N2CCN(C(=O)CCCCCCCCCCNC(=O)[C@H](CCSC)n3cc(CCO)nn3)CC2)n1	4.3	3.2	22.6*	4.0	-1.5	28.4	3.9	2.0
O=C(O)c1ccc(N/N=C/c2ccc(-c3cc(Cl)ccc3Cl)o2)cc1	/	-1.4	17.9*	-3.5	28.8	2.7	19.0*	-2.7
O=C1CNC(=S)N1c1nc2ccccc2s1	1.0	-1.7	24.7*	0.0	6.9	-10.0	-1.2	-3.9
NC(=O)C(=NO)c1ccccc1	5.4	/	/	/	/	/	/	/
SMILES	UCH37 inh	PP5 inh	PP1 counter	Fh CTSL1 inh	PREPL inh	UBC13 polyUb	PP1 inh confirm	PP5 counter
O=C(O)c1cc(-c2ccc(Cl)c(Cl)c2)n(-c2ccc(F)cc2)n1	2.1	-0.1	52.7*	-1.6	-0.6	-4.3	48.8*	-5.2
CN(/N=C/C=C/c1ccccc1)c1cc(=O)n(C)c(=O)[nH]1	/	0.7	-3.8	8.3	-0.7	-11.6	/	/
CCN(CC)S(=O)(=O)c1ccc(N2CCCC2)c(NC(=O)CN2C(=O)NC3(CCCC3)C2=O)c1	0.3	0.7	20.8*	-1.7	-7.0	-1.5	0.5	-5.3
Cn1c2ccccc2c(=O)c2c(=O)n(Cc3ccco3)c(-c3ccc(Cl)cc3Cl)nc21	-0.7	1.3	23.1*	2.0	12.8	12.2	8.1	-0.6
CN(C)C=Nc1ncc(-c2ncc(C(F)(F)F)cc2Cl)cn1	i	/	/	/	/	/	/	/
CC(C)(C)NC(=O)NC(=O)C[n+]1ccc(Cc2ccc([N+](=O)[O-])cc2)cc1	3.8	2.2	0.6	-0.3	12.1	9.7	/	/
O=C(NN=Cc1ccc(OC(=O)c2ccccc2Cl)cc1)c1ccc(O)cc1	2.9	/	/	/	/	/	/	/
N#Cc1c(-c2ccc(Cl)cc2)cc(-c2cccs2)nc1SCC(=O)O	/	2.5	46.8*	6.2	7.9	-6.1	49.0*	-4.9
COc1cc(Br)cc(C=Nc2ncn[nH]2)c1O	5.6	/	/	/	/	/	/	/
COC/C=C/C1=CC2=CC(=O)C(C)(OC(=O)c3cnc4ccccc4n3)C(=O)C2=CN1Cc1ccc(OC)cc1 (stereo not given)	4.7	3.3	18.4*	-7.0	14.2	-58.7	2.2	10.6*
CCOC(=O)c1c(CSc2ccc(CC)cc2)oc2ccc(O)c(CN(C)C)c12	3.7	1.5	18.4*	2.4	16.7	43.0	-3.6	-3.9
O=C(NNC(=S)Nc1ccc(Cl)c(Cl)c1)c1ccccn1	4.5	-1.3	20.8*	4.4	6.4	-4.1	24.1*	0.7
CCCCN(CC)S(=O)(=O)c1ccc(C(=O)Nc2nnc(CSC)o2)cc1	-0.4	1.8	29.2*	-4.7	-1.2	-22.6	20.1*	-1.3
O=[N+]([O-])c1cccc(/C=C/c2ccc3cccc(O)c3n2)c1	4.3	2.1	24.5*	-0.2	24.4	-25.4	20.8*	-6.6
O=C(CSc1nnc(-c2ccc(O)cc2)n1Cc1ccco1)c1cccs1	5.6	3.5	29.7*	-4.3	9.5	-15.1	-6.6	-7.5
Cc1cccc(CSc2ccc3nnc(-c4ccccn4)n3n2)c1	1.3	0.4	18.8*	1.1	31.2	-7.8	7.9	-6.5
Cc1ccc(S(=O)(=O)N(CC(=O)NN=Cc2cccc3c2OCCO3)c2ccccc2F)cc1	-0.9	/	/	/	/	/	/	/
